Data set [1] is described as follows: Stability in pH 6.4 to 8 phosphate buffer at 100 uM. Conditions: pH 6.4, 100 µM. It is filed as physicochemical. The method, boiled down:
(§1)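 Compound (100 µM, or 10 µM where stated) in 100 mM sodium phosphate buffer, pH 6.4–8.0, with 4% DMSO, held at 37 °C in quartz cuvettes. UV–vis spectra (230–500 nm) recorded at intervals. Remaining compound was calculated from the loss of absorbance at its longest-wavelength maximum (337–354 nm) using its molar absorptivity; hydrolysis is expressed as percent.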

For data set [2], the species on record is Papio hamadryas. Briefly: Inhibition of MAO-B in baboon liver microsome assessed as MMDP+ formation at 14 uM up to 60 mins. It is filed as microsomes. The method, boiled down:
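Baboon liver mitochondria (0.3 mg protein/mL) preincubated with inhibitor (14 µM) in 100 mM sodium phosphate pH 7.4 at 37 °C for 0, 15, 30 or 60 min. Then diluted to 0.15 mg protein/mL (inhibitor 7 µM final) with MMTP 90 µM and incubated 15 min at 37 °C. Perchloric acid stop, MMDP⁺ read at 420 nm; triplicate, mean ± SEM.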
(Liver microsomes are a subcellular fraction often used to study metabolism.)

The nature of data set [3]: Stability in pH 8 sodium phosphate buffer assessed as hydrolysis at 100 uM at 360 mins. The following applies: read-out: Activity. The format is physicochemical. Summed up:
as §1

The nature of data set [4]: Inhibition of MAO-B in baboon liver microsome assessed as MMDP+ formation. It is filed as microsomes, Papio hamadryas. Summed up:
(§2)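 Baboon liver mitochondrial fraction (0.15 mg protein/mL) as MAO-B source; substrate MMTP 30–120 µM with varied inhibitor concentrations, 4% DMSO cosolvent. Incubation at 37 °C for 10 min, stopped with perchloric acid, centrifuged; MMDP⁺ read at 420 nm (ε 25,000 M⁻¹). Ki from the x-intercept of a replot of Lineweaver–Burk slopes versus inhibitor concentration; single determination, replot R² ≥0.99.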

Data set [5] can be described thus: Stability in pH 7.4 sodium phosphate buffer assessed as hydrolysis at 10 uM after 30 mins. Conditions: read-out: Activity. The format is physicochemical. Summed up:
as §1

Data set [6] in a line: Stability in pH 7.4 sodium phosphate buffer assessed as hydrolysis at 100 uM at 360 mins. The format is physicochemical. Conditions: read-out: Activity. Summed up: as §1
Data set [7] is described as follows: Stability in pH 7.4 sodium phosphate buffer assessed as hydrolysis at 100 uM after 30 mins. The format is physicochemical. The following applies: read-out: Activity. The method, boiled down: as §1
The nature of data set [8]: Stability in pH 6.4 to 8 phosphate buffer at 100 uM up to 360 mins. The following applies: pH 6.4, 6 h. It is filed as physicochemical. Summed up: as §1
A short description of data set [9]: Stability in pH 7 sodium phosphate buffer assessed as hydrolysis at 100 uM at 360 mins. The format is physicochemical. The following applies: read-out: Activity. Summed up:
as §1

In data set [10] the target is T1, Amine oxidase [flavin-containing] B (Homo sapiens, UniProt P27338).
T1 sequence (P27338 whole entry): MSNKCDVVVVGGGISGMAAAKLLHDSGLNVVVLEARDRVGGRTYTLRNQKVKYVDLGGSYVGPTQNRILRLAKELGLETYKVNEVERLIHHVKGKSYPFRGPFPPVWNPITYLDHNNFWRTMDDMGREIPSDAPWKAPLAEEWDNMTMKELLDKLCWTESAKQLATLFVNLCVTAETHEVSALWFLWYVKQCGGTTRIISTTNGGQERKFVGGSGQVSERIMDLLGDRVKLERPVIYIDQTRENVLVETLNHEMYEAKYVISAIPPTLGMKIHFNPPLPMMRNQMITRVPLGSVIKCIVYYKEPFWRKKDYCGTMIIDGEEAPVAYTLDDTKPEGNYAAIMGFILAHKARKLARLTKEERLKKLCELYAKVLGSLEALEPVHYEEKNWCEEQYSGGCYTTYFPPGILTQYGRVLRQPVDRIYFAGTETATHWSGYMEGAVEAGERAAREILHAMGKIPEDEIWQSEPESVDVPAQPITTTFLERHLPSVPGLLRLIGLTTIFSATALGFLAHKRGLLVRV
Put plainly: Inactivation of human […] assessed as half time at 0.8 mM. The following applies: 800 µM.

For data set [11], the species on record is Papio hamadryas. Briefly: Inhibition of MAO-B in baboon liver microsome assessed as MMDP+ formation at 13 uM after 120 mins relative to control; values are per cent of control.
The species entered for data set [12] is Papio hamadryas. Put plainly: Inhibition of MAO-B in baboon liver microsome assessed as MMDP+ formation at 13 uM after 30 mins relative to control; values are per cent of control.
The species named for data set [13] is Papio hamadryas. Briefly: Inhibition of MAO-B in baboon liver microsome assessed as MMDP+ formation at 13 uM after 60 mins relative to control; values are per cent of control.
The species named for data set [14] is Papio hamadryas. Put plainly: Competitive inhibition of MAO-B in baboon liver microsome by Lineweaver-Burke plot. The format is microsomes. The method, boiled down:
as §2

The species named for data set [15] is Papio hamadryas. Put plainly: Inhibition of MAO-B in baboon liver microsome assessed as MMDP+ formation at 13 uM after 240 mins relative to control; values are per cent of control.
Data set [16] is filed under the species Papio hamadryas. Put plainly: Inhibition of MAO-B in baboon liver microsome assessed as MMDP+ formation at 13 uM after 180 mins relative to control; values are per cent of control.

Structures are written as SMILES. Active and inactive are the calls of the source. The rule behind the calls is not given here.

What is called Ki is a measure of affinity in units of concentration, obtained from inhibition or displacement. In the case of `CN1C(=O)C=C(c2ccccc2)C1=O`, the Activity entry in data set [1] and in data set [8] was “Stable” in each case. Also, the outcome in the data set listed under Papio hamadryas [2] was inactive. Also, the degraded at 6 h, 100 µM in data set [3] was 73.8%; in data set [6], 31.4%; in [9] it was 13%. In data set [4], the Ki came out at 3.49 µM. Besides, the degraded at 0.5 h, 10 µM in data set [5] came to 1%. In addition, the degraded at 0.5 h, 100 µM in data set [7] was 2.8%.

For the compound `CN1C(=O)C=C(c2cccc(C(F)(F)F)c2)C1=O`, in [4], the inhibition constant (Ki) was found to be 11 µM. In addition, the degraded at 0.5 h, 100 µM in [7] is 40%.

For `CCN1C(=O)C=CC1=O` [N-ETHYLMALEIMIDE], the Time in data set [10] was 8 h.

On to `CN1C(=O)C=C(c2cccc(Br)c2)C1=O`, for which the Ki in [4] was found to be 6.99 µM. In data set [7], the degraded at 0.5 h, 100 µM was 40%.

On to `Cc1cccc(C2=CC(=O)N(C)C2=O)c1`, for which the Ki in [4] stood at 8.6 µM. The degraded at 0.5 h, 100 µM in data set [7] is 40%.

Consider `COc1cccc(C2=CC(=O)N(C)C2=O)c1`, for which the Ki in data set [4] was 8.56 µM. Besides, the degraded at 0.5 h, 100 µM in data set [7] was found to be 40%.

`CN1C(=O)C=C(c2cccc(F)c2)C1=O`: in data set [4], the Ki was determined as 5.73 µM. In addition, in data set [7], the degraded at 0.5 h, 100 µM amounted to 40%.

A word on the residual activity: it is what remains of the control signal, in per cent. For `CN1C(=O)C=C(c2cccc(Cl)c2)C1=O`, the residual activity in the data set listed under Papio hamadryas [11] amounted to 68%; in the data set filed under Papio hamadryas [12] it was 52%; in the data set filed under Papio hamadryas [13], 66%; in the data set listed under Papio hamadryas [15], 84%; in the data set filed under Papio hamadryas [16], 80%. For the same compound, in [4], the Ki was found to be 6.66 µM. The result in the data set listed under Papio hamadryas [14] was Active. In addition, in [7], the degraded at 0.5 h, 100 µM stood at 40%.

The values above are taken from ChEMBL document CHEMBL1153437, “Inhibition of monoamine oxidase B by N-methyl-2-phenylmaleimides” (Bioorg Med Chem, 2009).
